This assay can be described thus: antiplasmodial activity in infected erythrocytes – cell-based, radiolabel, 3D7, RBCs, Set2, M18AAP inhibitor project, late-stage follow-up (AID 720736). The note with it: P. falciparum 3D7 in RBCs, 3H-hypoxanthine incorporation, 48 h, at 10 µM, stronger effect = higher value. The essentials: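 Evaluation: % growth inhibition versus vehicle-treated parasites, background-subtracted. Assay system: P. falciparum 3D7-infected RBCs. Reagent: 3H-hypoxanthine, 0.5 µCi/well. Schedule: 48 h compound exposure at 37 °C in low-oxygen gas. Medium: hypoxanthine-free RPMI, 10% serum. Replication: triplicates, one or two experiments. Control set: vehicle-treated parasites and uninfected RBCs. Technique: 3H-hypoxanthine uptake by beta counting.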

Structures are written as SMILES. Active and inactive are the calls of the source.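 How the source made its calls: active means growth inhibition of at least 50% in any replicate; inactive means growth inhibition below 50% in every replicate.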

Consider `COc1ccc(CCNc2cc(C)nc3ccccc23)cc1OC`, for which, for the setting “run 1”, the growth inhibition was 26% (inactive).

`COc1cc(Br)c(CCNc2c3c(nc4ccccc24)CCCC3)cc1OC`: under “run 1”, the growth inhibition is 96%.

Regarding `COc1ccc(CCNC(c2ccccc2)c2ccccc2)cc1OC`, where the note is “run 1”, the growth inhibition was 0% (inactive).

As for `Oc1cccc(CCNc2ccnc3ccccc23)c1O`, the growth inhibition (run 1) was 97%.

Consider `COc1ccc(CCNC2CCN(Cc3ccccc3)CC2)cc1OC`, for which the growth inhibition is, setting by setting: (run 1) 88%; (run 2) 93%.

For `NCCNc1c2ccccc2nc2ccccc12`, the growth inhibition is, setting by setting: (run 1) 100%; (run 2) 99%.

Regarding `CN(CCCc1ccc(O)c(O)c1)c1ccnc2ccccc12`, the growth inhibition (run 1) was 0% (inactive).

In the case of `COc1ccc(CCNc2ncnc3ccccc23)cc1OC`, the growth inhibition (run 1) is 5% (inactive).

With `CCN(CCc1ccc(O)c(O)c1)c1c2ccccc2nc2ccccc12`, the growth inhibition (run 1) is 20% (inactive).

Consider `Cc1cccc2c(N(C)CCc3ccc(O)c(O)c3)ccnc12`, for which the growth inhibition (run 1) is 5% (inactive).

Take `COc1ccc(CCCNc2c3ccccc3nc3ccccc23)cc1OC`: the growth inhibition (run 1) is 88% and the growth inhibition (run 2) was 95%.

As for `CN(CCCc1ccc(O)c(O)c1)c1c2ccccc2nc2ccccc12`, under “run 1”, the growth inhibition was 21% (inactive).

Take `Cc1cccc2c(NCCc3ccc(O)c(O)c3)ccnc12`: the growth inhibition (run 1) was 56%.

As for `Oc1ccc(CCNc2ccc3ccccc3c2)cc1O`, the growth inhibition was 21% (inactive) (run 1) and 18% (inactive) (run 2).

On to `Oc1ccc(CCNc2c3c(nc4ccccc24)CCCC3)cc1O`, for which the growth inhibition by setting is: (run 1) 90%; (run 2) 95%.

Turning to `COc1ccc(CCCN(C)c2c3ccccc3nc3ccccc23)cc1OC`, the growth inhibition (run 1) was 17% (inactive).

Regarding `Cc1nc(NCCc2ccc(O)c(O)c2)c2c3c(sc2n1)CCC3`, the growth inhibition (run 1) was 0% (inactive).

For `CC(Cc1ccc(O)c(O)c1)Nc1ccnc2ccccc12` (stereo unspecified), the growth inhibition (run 1) is 19% (inactive).

For the compound `COc1cc(Br)c(CCNc2c3ccccc3nc3ccccc23)cc1OC`, the growth inhibition (run 1) was 95%.

As to `COc1ccc(CCNC(=O)c2cc(C)ccc2N)cc1OC`, the growth inhibition (run 1) was 0% (inactive).

Regarding `COc1ccc(CCN(C)c2ccnc3c(F)cccc23)cc1OC`, where the note is “run 1”, the growth inhibition was 5% (inactive).

Regarding `COc1ccc(CCN(C)c2ccnc3ccccc23)cc1OC`, the growth inhibition (run 1) is 95% and the growth inhibition (run 2) is 94%.

Turning to `COc1ccc(CCNc2ccnc3cc(Cl)ccc23)cc1OC`, the growth inhibition (run 1) was 69%.

Regarding `COc1ccc(C2CCN(c3ccnc4ccccc34)CC2)cc1OC`, the growth inhibition (run 1) was 1% (inactive).

As to `COc1ccc(CCCN2CCN(C)CC2)cc1OC`, the growth inhibition (run 1) was 0% (inactive).

Turning to `COc1ccc(CCNc2c3ccccc3nc3ccccc23)cc1OC`, the growth inhibition was 98% (run 1) and 100% (run 2).

In the case of `Oc1ccc(C2CCN(c3ccnc4ccccc34)CC2)cc1O`, the growth inhibition (run 1) was 76%.

For `COc1ccc(CCNc2c3ccccc3nc3ccccc23)cc1`, the growth inhibition runs as follows: (run 1) 100%; (run 2) 98%.

For `COc1ccc(CCN(C)c2ccnc3cc(Cl)ccc23)cc1OC`, the growth inhibition by setting is: (run 1) 97%; (run 2) 92%.

As to `COc1ccc(CNc2c3ccccc3nc3ccccc23)cc1OC`, the growth inhibition (run 1) was 100% and the growth inhibition (run 2) is 99%.

In the case of `COc1ccc(CCNc2cncc3ccccc23)cc1OC`, the growth inhibition is, setting by setting: (run 1) 65%; (run 2) 63%.

`CN1CCN(CCc2ccc(O)c(O)c2)CC1`: the growth inhibition reads like this: (run 1) 4% (inactive); (run 2) 0% (inactive).

Consider `Oc1ccc(CCNc2ccnc3c(F)cccc23)cc1O`, for which, under “run 1”, the growth inhibition is 0% (inactive).

Consider `COc1ccc(CCNc2c3c(nc4ccccc24)CCCC3)cc1OC`, for which the growth inhibition reads like this: (run 1) 38% (inactive); (run 2) 55%.

For the compound `CN(CCc1ccc(O)c(O)c1)c1ccnc2cc(Cl)ccc12`, under “run 1”, the growth inhibition is 0% (inactive).

With `CN1CCN(CCCc2ccc(O)c(O)c2)CC1`, the growth inhibition runs as follows: (run 1) 5% (inactive); (run 2) 0%.

For `CCN(CC)Cc1cc(Nc2ccnc3cc(Cl)ccc23)ccc1O`, the growth inhibition (run 1) was 98%.

Consider `COc1ccc(CCNc2c3c(nc4ccc(C)cc24)CCCC3)cc1OC`, for which, under “run 1”, the growth inhibition is 27% (inactive).

As to `COc1ccc(CCN2CCN(C)CC2)cc1OC`, the growth inhibition (run 1) was 0% (inactive) and the growth inhibition (run 2) is 5% (inactive).

Consider `O=c1ccn(CCNc2c3ccccc3nc3ccccc23)cc1OCc1ccccc1`, for which the growth inhibition runs as follows: (run 1) 92%; (run 2) 84%.

Turning to `O=C(O)CCCCNc1c2ccccc2nc2ccccc12`, the growth inhibition (run 1) is 27% (inactive) and the growth inhibition (run 2) was 20% (inactive).

As for `COc1ccc(CCN(C)c2ccnc3c(C)cccc23)cc1OC`, where the note is “run 1”, the growth inhibition is 5% (inactive).

Regarding `COc1ccc(CCN(C)c2ncnc3ccccc23)cc1OC`, the growth inhibition (run 1) is 3% (inactive).

Turning to `O=C(O)CCCNc1c2ccccc2nc2ccccc12`, the growth inhibition reads like this: (run 1) 0% (inactive); (run 2) 15% (inactive).

For `Oc1ccc(CCNc2c3ccccc3nc3ccccc23)cc1`, the growth inhibition is 95% (run 1) and 95% (run 2).

For `Cc1cc(N(C)CCc2ccc(O)c(O)c2)c2ccccc2n1`, for the setting “run 1”, the growth inhibition was 6% (inactive).

Turning to `COc1cc(Br)c(CCNc2ccnc3ccccc23)cc1OC`, where the note is “run 1”, the growth inhibition was 90%.

In the case of `CCOc1ccc2nccc(NCCc3ccc(OC)c(OC)c3)c2c1`, where the note is “run 1”, the growth inhibition was 72%.

As for `Oc1ccc(CCNC(c2ccccc2)c2ccccc2)cc1O`, the growth inhibition (run 1) is 47% (inactive) and the growth inhibition (run 2) was 57%.

Take `Oc1ccc(CCNc2ccnc3cc(Cl)ccc23)cc1O`: where the note is “run 1”, the growth inhibition was 92%.

With `CN(CCc1ccc(O)c(O)c1)c1c2ccccc2nc2ccccc12`, the growth inhibition (run 1) is 5% (inactive).

`COc1ccc(CCCNc2c3c(nc4ccccc24)CCCC3)cc1OC`: the growth inhibition (run 1) was 4% (inactive).

For the compound `CN(CCc1ccc(O)c(O)c1)c1ccncc1`, the growth inhibition is 3% (inactive) (run 1) and 13% (inactive) (run 2).

`Oc1ccc(CCNc2cccc3ccccc23)cc1O`: the growth inhibition was 16% (inactive) (run 1) and 22% (inactive) (run 2).

As to `CCN(CCc1ccc(OC)c(OC)c1)c1c2ccccc2nc2ccccc12`, under “run 1”, the growth inhibition is 18% (inactive).

In the case of `COc1ccc(C2CCN(c3ccnc4ccccc34)C2)cc1OC` (stereo unspecified), the growth inhibition (run 1) was 94%.

Consider `CCOc1ccc2nccc(N(C)CCc3ccc(OC)c(OC)c3)c2c1`, for which the growth inhibition (run 1) is 15% (inactive).

For `Oc1ccc(CCCNc2c3c(nc4ccccc24)CCCC3)cc1O`, the growth inhibition (run 1) was 12% (inactive).

`CN(CCc1ccc(O)c(O)c1)c1ncnc2ccccc12`: the growth inhibition (run 1) was 1% (inactive).

As for `COc1ccc(CCNC2CCN(C)CC2)cc1OC`, the growth inhibition is, setting by setting: (run 1) 0% (inactive); (run 2) 0% (inactive).

For the compound `COc1ccc(CCNc2cccc3ccccc23)cc1OC`, the growth inhibition (run 1) was 9% (inactive) and the growth inhibition (run 2) was 20% (inactive).

Consider `CN(CCc1ccc(O)c(O)c1)c1ccnc2ccccc12`, for which the growth inhibition was 91% (run 1) and 95% (run 2).

In the case of `COc1ccc(CCNc2ccncc2)cc1OC`, the growth inhibition runs as follows: (run 1) 6% (inactive); (run 2) 12% (inactive).

Take `COc1cccc(CCNc2c3ccccc3nc3ccccc23)c1`: the growth inhibition reads like this: (run 1) 100%; (run 2) 99%.

As for `Oc1ccc(CCNc2ccnc3ccccc23)cc1O`, the growth inhibition is, setting by setting: (run 1) 89%; (run 2) 98%.

`COc1ccc(CCN(C)c2ccncc2)cc1OC`: the growth inhibition reads like this: (run 1) 0% (inactive); (run 2) 0% (inactive).

For the compound `Cc1c(OCc2ccccc2)c(=O)ccn1CCNc1c2ccccc2nc2ccccc12`, the growth inhibition is, setting by setting: (run 1) 94%; (run 2) 99%.

As to `Oc1ccc(C2CCCN(c3ccnc4ccccc34)C2)cc1O` (stereo unspecified), the growth inhibition (run 1) is 50%.

Consider `Oc1ccc(C2CCN(c3ccnc4ccccc34)C2)cc1O` (stereo unspecified), for which the growth inhibition (run 1) is 95%.

For `Oc1ccc(CCNc2cncc3ccccc23)cc1O`, the growth inhibition is 38% (inactive) (run 1) and 27% (inactive) (run 2).

As for `COc1ccc(CCNc2ccnc3c(F)cccc23)cc1OC`, the growth inhibition (run 1) was 26% (inactive).

As to `COc1ccc(CCNc2ccnc3c(C)cccc23)cc1OC`, the growth inhibition (run 1) is 20% (inactive).

On to `Oc1ccc(CCCNc2c3ccccc3nc3ccccc23)cc1O`, for which the growth inhibition is, setting by setting: (run 1) 91%; (run 2) 93%.

Regarding `COc1ccc(CCNc2ccc3ccccc3c2)cc1OC`, the growth inhibition is 0% (inactive) (run 1) and 3% (inactive) (run 2).

Consider `Oc1ccc(CCN2CCc3ccccc3C2)cc1O`, for which the growth inhibition is 52% (run 1) and 62% (run 2).

Consider `CC(C)(CNc1ccnc2ccccc12)c1ccc(O)c(O)c1`, for which the growth inhibition (run 1) is 35% (inactive).

For `Oc1ccc(CCNC2CCN(Cc3ccccc3)CC2)cc1O`, the growth inhibition is 90% (run 1) and 95% (run 2).

Take `COc1ccc(CCN(C)c2c3ccccc3nc3ccccc23)cc1OC`: the growth inhibition (run 2) was 98%.

Turning to `COc1ccc(CCN2CCc3ccccc3C2)cc1OC`, the growth inhibition was 0% (inactive) (run 1) and 3% (inactive) (run 2).

For the compound `CN(CCc1ccc(O)c(O)c1)c1ccnc2c(F)cccc12`, the growth inhibition (run 1) is 3% (inactive).

(Values after PubChem BioAssay AID720736 (The Scripps Research Institute Molecular Screening Center, 2013).)
